From paper PMC11170203 (Saudi Pharmaceutical Journal : SPJ, 2024)
Blank lines part the entries; values can stand above or below the molecule they belong to.

How the values were obtained:
[1] = biological target: porcine pancreatic elastase (Sus scrofa, UniProt P00772); assay: Elastase enzyme inhibitory assay; format: biochemical; settings: concentration range 15.63–1000 µg/mL
Summary of the method: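 Porcine pancreatic elastase and the test extract in Tris-HCl (100 mM, pH 8.0) are incubated 5 min at 37 °C. The reaction is started with succinyl-Ala-Ala-Ala-p-nitroanilide (4.4 mM solution in Tris-HCl), and absorbance is read at 410 nm. EGCG is the positive control and distilled water the negative control. IC50 is taken from dose-response curves of % inhibition, with three independent experiments.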

[2] = biological target: collagenase from Clostridium histolyticum; assay: Collagenase enzyme inhibitory assay; format: biochemical; settings: concentration range 15.63–1000 µg/mL
Summary of the method: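 Clostridium histolyticum collagenase (0.1 mg/mL) is preincubated with the test extract in tricine buffer (50 mM tricine, 10 mM CaCl2, 400 mM NaCl, pH 7.5) for 20 min at 37 °C. FALGPA substrate (1 mM solution) is added, and absorbance is read at 335 nm after 15 min. EGCG is the positive control. IC50 is taken from dose-response curves of % inhibition, with three independent experiments.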

hyaluronidase = biological target: T1, hyaluronidase (Bos taurus, UniProt Q2YDK3); assay: Hyaluronidase enzyme inhibitory assay; format: biochemical; settings: concentration range 25–250 µg/mL
T1 sequence (Q2YDK3 36-553): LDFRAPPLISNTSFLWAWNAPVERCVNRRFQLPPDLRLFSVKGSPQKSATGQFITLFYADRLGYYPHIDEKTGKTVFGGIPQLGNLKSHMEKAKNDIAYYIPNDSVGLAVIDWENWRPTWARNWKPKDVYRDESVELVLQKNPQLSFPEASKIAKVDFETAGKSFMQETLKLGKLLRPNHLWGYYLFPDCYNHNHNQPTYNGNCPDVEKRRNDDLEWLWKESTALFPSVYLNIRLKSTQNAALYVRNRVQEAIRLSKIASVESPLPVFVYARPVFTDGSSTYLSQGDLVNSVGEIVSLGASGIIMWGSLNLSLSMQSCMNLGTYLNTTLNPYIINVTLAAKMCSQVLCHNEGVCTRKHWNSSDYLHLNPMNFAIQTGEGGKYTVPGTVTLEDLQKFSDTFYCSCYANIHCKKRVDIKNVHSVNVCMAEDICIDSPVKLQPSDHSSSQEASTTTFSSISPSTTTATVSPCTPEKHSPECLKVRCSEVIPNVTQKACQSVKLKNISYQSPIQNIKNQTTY
Summary of the method: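 The test extract in 10% DMSO is incubated with hyaluronidase 10 min at 37 °C, then with CaCl2 (12.5 mM solution) for 10 min. Sodium hyaluronate is added for 40 min at 37 °C. NaOH (0.9 M) and sodium borate (0.2 M) are added and heated 3 min at 100 °C. PDMAB (67 mM) is added for 10 min at 37 °C, and absorbance is read at 585 nm. Tannic acid is the reference; IC50 comes from dose-response curves, three independent experiments.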

[3] = Ferric reducing antioxidant power; settings: mean ± S.D. of three measurements
Summary of the method: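 FRAP reagent is acetate buffer (300 mM, pH 3.6), TPTZ (10 mM in 40 mM HCl) and FeCl3·6H2O (20 mM) at 10:1:1, prewarmed 10 min at 37 °C. The test extract reacts with the reagent for 30 min at 37 °C, and Fe(II)-TPTZ is read at 593 nm. Values come from a ferrous sulfate calibration curve, as FeSO4 equivalents per g extract. Ascorbic acid is the reference; three independent experiments, mean ± SD.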

[4] = DPPH radical scavenging assay
Summary of the method: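 The test extract (6.25–400 ug/mL) is mixed 1:1 with 0.06 mM DPPH in absolute ethanol and incubated 30 min in the dark. Absorbance is read at 517 nm and corrected with a DPPH-free sample background. BHT is the standard. % inhibition = (Acontrol − Asample)/Acontrol × 100. IC50 comes from dose-response curves; three independent experiments, mean ± SD.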

Chain of porcine pancreatic elastase (P00772 27-266): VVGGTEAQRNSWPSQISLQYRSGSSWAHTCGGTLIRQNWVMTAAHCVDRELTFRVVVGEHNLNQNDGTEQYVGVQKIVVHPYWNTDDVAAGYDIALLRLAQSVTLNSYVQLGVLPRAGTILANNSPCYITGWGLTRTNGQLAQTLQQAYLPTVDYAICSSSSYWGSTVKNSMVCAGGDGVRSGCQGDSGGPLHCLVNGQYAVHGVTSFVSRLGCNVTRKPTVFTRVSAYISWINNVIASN

Elastase inhibition IC50 [1]: 33.334 ± 0.299 µg/mL
Collagenase inhibition IC50 [2]: 33.662 ± 0.302 µg/mL
Molecule: O=C(O[C@@H]1Cc2c(O)cc(O)cc2O[C@@H]1c1cc(O)c(O)c(O)c1)c1cc(O)c(O)c(O)c1 [EGCG, epigallocatechin gallate]

Hyaluronidase inhibition IC50 (hyaluronidase): 30.652 ± 0.626 µg/mL
Molecule: tannic acid

Molecule: O=C1O[C@H]([C@@H](O)CO)C(O)=C1O [Ascorbic acid]
FRAP [3]: 4794.7 ± 5.507 µM FeSO4/g extract

DPPH (IC50) ([4]; mean ± S.D. of three measurements): 20.721 ± 0.138 µg/mL
DPPH radical scavenging IC50 ([4]; unit as printed in the results text): 20.72 ± 0.138 µg/mL
Molecule: Cc1cc(C(C)(C)C)c(O)c(C(C)(C)C)c1 [BHT, butylated hydroxytoluene]
